# Most compounds without a hit are left out; they make up all but 4.8% or so of the library.
# SKKanGAS inh: inhibitors of SKKanGAS S. pyogenes growth in kanamycin (SK-promoter or general growth effect) | BacTiter-Glo, 6 h | inhibition, % at 7.5 µM | hit rate 1.3% among 300,000 | AID 1662;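 active means mean replicate score, as percent of positive control median, at least 50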;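 further: strain carries kanamycin resistance gene driven by streptokinase promoter and grows in 40 µg/ml kanamycin; loss of luminescence reflects streptokinase promoter inhibition or plain growth inhibition; 0% = median of DMSO wells and 100% = positive control at its reference dose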
# Beta cell apopt: beta cell apoptosis inhibition | AID 435005 | INS-1E cytokine-induced death, ATP luminescence, 48 h; percent of positive-control rescue, neutral wells zero | protection from apoptosis, % (no concentration beside the values) | hit rate 0.8% among 300,000;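 active means Every replicate reaches about 75%, or at least half do and their mean reaches it too, limit read from the data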;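 further: 0% = cytokine-treated negative control wells and 100% = positive control rescue; higher means more ATP so stronger rescue from cytokine killing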
# XBP1 UPR activ: activators of adaptive arm of unfolded protein response (XBP1) | CHO-XBP1 luciferase reporter, IRE1-XBP1 UPR activation, luminescence; percent of tunicamycin response, DMSO as zero | activation, % at 20 µM | hit rate 0.33% among 330,000 | AID 463104;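 active means versus positive control, 20 µM dose yields 30% or more activation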;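 further: 100% = tunicamycin at 10 µg/mL and 0% = DMSO only wells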
#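 Material – CHO cell line with stable XBP1 luciferase reporter · Buffer or medium – F12 plus 10% FBS · Compound – single point, 20 µM final compound, 1% DMSO · Schedule – 16-18 h cell attachment at 37 °C, then 6 h compound exposure · Signal – Steady-Glo luminescence read · Benchmarks – high control tunicamycin 10 µg/mL final, low control DMSO vehicle only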
# CSC inhib: cancer stem cell inhibition | cancer stem cell-like cells viability, luminescence | inhibition, % at 7.5 µM | hit rate 1.1% among 300,000; in the data active means inhibition above about 75%; tested in HMLE shEcad cells
# Mdm2 MdmX PPI: inhibitors of human Mdm2/MdmX interaction. O15151+Q00987. SaOS-2 split-luciferase Mdm2/MdmX complementation, luminescence. inhibition, % at 8 µM. hit rate 3% among 330,000;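 active means inhibition of at least 50% at 8 µM in the primary screen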
# Target sequence (O15151 whole entry, looked up): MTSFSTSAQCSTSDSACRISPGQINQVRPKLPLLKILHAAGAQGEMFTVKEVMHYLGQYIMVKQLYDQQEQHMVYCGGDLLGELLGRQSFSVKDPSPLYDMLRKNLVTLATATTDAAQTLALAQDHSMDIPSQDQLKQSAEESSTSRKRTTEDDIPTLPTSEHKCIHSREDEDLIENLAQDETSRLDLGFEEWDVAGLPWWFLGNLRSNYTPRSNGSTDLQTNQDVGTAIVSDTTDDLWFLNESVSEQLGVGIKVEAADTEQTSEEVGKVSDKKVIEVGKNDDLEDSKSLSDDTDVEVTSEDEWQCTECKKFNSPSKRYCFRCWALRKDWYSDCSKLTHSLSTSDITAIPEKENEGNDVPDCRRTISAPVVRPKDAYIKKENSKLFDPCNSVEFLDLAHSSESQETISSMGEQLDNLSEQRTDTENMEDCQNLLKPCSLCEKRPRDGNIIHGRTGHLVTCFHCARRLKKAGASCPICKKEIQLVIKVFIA
# Target sequence (Q00987 whole entry, looked up): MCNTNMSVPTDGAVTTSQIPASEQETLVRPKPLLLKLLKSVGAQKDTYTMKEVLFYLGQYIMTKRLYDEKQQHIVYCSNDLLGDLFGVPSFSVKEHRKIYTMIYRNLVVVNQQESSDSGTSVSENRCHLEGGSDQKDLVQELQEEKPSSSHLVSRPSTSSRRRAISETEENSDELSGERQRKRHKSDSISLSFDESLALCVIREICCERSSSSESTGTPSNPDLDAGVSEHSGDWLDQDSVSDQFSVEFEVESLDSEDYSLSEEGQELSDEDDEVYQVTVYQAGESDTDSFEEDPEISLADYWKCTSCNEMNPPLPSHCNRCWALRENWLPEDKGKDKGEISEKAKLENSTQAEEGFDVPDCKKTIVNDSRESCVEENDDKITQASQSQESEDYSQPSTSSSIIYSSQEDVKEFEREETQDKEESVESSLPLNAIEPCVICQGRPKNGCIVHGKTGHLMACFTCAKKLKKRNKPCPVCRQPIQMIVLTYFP
# UPR CHOP act: apoptotic UPR (CHOP) activation. hit rate 0.34% among 330,000. CHO-CHOP luciferase reporter, luminescence; percent of tunicamycin response over DMSO baseline. activation, % at 10 µM;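 active means at 10 µM dose, activation of 40% or more, normalized to positive control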;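 further: 100% = tunicamycin at 10 µg/mL and 0% = DMSO alone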
#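 System: CHO-CHOP luciferase reporter cell line; amount: 500 cells/well; buffer or medium: F12 medium containing 10% fetal bovine serum; incubation: 6 h compound exposure at 37 °C after overnight seeding; measured by: luciferase luminescence after 10 min with Steady-Glo reagent; evaluation: % reporter activation, DMSO baseline versus tunicamycin full activation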
# UPR CHOP confirm: apoptotic UPR (CHOP) activation, confirmed; shares compounds with UPR CHOP act; CHO-CHOP cells, CHOP-luciferase reporter luminescence; percent of tunicamycin response, DMSO as zero; activation, % at 10 µM; hit rate 64% among 1,000; AID 463112; in the data active means activation above about 33%;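 further: 0% = DMSO wells and 100% = tunicamycin 10 µg/mL wells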
# * = called active by the depositor; . = no result shown.
SMILES,SKKanGAS inh,Beta cell apopt,XBP1 UPR activ,CSC inhib,Mdm2 MdmX PPI,UPR CHOP act,UPR CHOP confirm
O=C(Nc1nnc(CC2=CCCCC2)s1)c1cccs1,9,3,3,-1,-22,4,.
N#C/C(=C\c1ccc2c(c1)OCCO2)C(=O)Nc1ccc(C(=O)O)cc1,0,0,3,-4,-15,6,.
CCOC(=O)c1ccc(N2C(=O)C=CC2=O)cc1,3,.,-4,47,2,47*,33*
CCc1c(C#N)c(SCCC(=O)Nc2cccc(OC)c2)nc2c1C(=O)CC(C)(C)C2,16,-7,-2,25,31,-2,.
COc1ccc(C2=NS(=O)(=O)N(C)C(C(=O)NCc3cccs3)=C2)cc1OC,-2,-3,-2,-1,15,4,.
COc1ccc(C(=O)Nc2ccccc2C(=O)N/N=C/c2ccccn2)cc1OC,-14,95*,9,15,32,101*,100*
CCOC(=O)c1c(CSc2ccccc2)n(C)c2cc(Br)c(OC)c(O)c12,-8,14,-3,35,13,0,.
O=C(N/N=C/c1cccc2cccnc12)c1ccccc1O,15,47,3,8,-23,347*,559*
NS(=O)(=O)c1ccc(N/N=C/c2ccccc2C(=O)O)c([N+](=O)[O-])c1,6,-5,1,11,9,0,.
N#C/C(=C/c1ccc(N2CCCCCC2)o1)c1ccc(Cl)cc1,33,81*,-1,66,15,92*,17
COc1ccc(C(C[N+](=O)[O-])c2c(C)[nH]n(-c3ccccc3)c2=O)cc1 (stereo not given),5,-12,-7,2,23,89*,0
O=C(Cc1c[nH]c2ccccc12)NCC(=O)Nc1ccc(F)c(F)c1F,.,3,-1,.,24,0,.
CCOC(=O)c1c(NC(=O)c2ccco2)n(C2CCCCC2)c2nc3ccccc3nc12,7,-2,5,8,37,40*,0
O=C(Nc1ccc(-c2csc(Nc3ccc(Cl)cc3)n2)cc1)c1ccccc1,.,3,-3,-3,-15,2,.
COC(=O)c1ccc(C(=O)OC)c(NC(=O)CSc2cccc[n+]2[O-])c1,-4,13,19,.,-18,87*,122*
Oc1ccc(/C=N/Nc2ccnc3cc(Cl)ccc23)cc1O,-4,-13,20,33,9,193*,151*
O=[N+]([O-])c1ccc(C=Nc2ccc(Cl)c([N+](=O)[O-])c2)s1,.,.,-3,.,12,61*,49*
Cc1cc(N2CCN(c3ccccc3)CC2)nc(-n2nc(C)cc2C)n1,-8,60,13,-19,-8,52*,4
CCOC(=O)c1cc(-c2ccc(/C=C3/C(=O)N(c4ccc(C(=O)O)cc4)N=C3C)o2)ccc1Cl,4,-16,6,56,15,87*,135*
O=C(O)CC1CCC(=C(Cl)Cl)C1 (stereo not given),.,-9,-6,11,-24,46*,65*
Cc1ccc(S(=O)(=O)NC2OC(=O)C(Cl)=C2Cl)cc1 (stereo not given),-2,-5,-5,7,-21,63*,15
O=C(O)c1ccc(N=Nc2c(-c3ccccc3)[nH]oc2=O)cc1,2,-8,-1,-5,-7,4,.
O=C(CSc1ccc2ccccc2c1)NCCc1ccc(O)c(O)c1,2,-37,11,63,9,55*,46*
CCOc1ccc(NC(=O)c2cc(S(=O)(=O)N3CCOCC3)cn2C)cc1,0,-1,3,7,6,2,.
CC(=O)/C(=C/c1ccccc1)C(=O)Nc1ccccc1C,-22,-15,-3,40,45,46*,64*
Cc1ccc(/C=C/C(=O)c2ccccc2)cc1,-9,-4,11,5,-27,4,.
CCCn1c(SCC(=O)N2c3ccccc3CC2C)n[nH]c1=O (stereo not given),.,.,0,.,-1,0,.

# Screening data: PubChem BioAssay, several laboratories
